Test results from ChEMBL document CHEMBL3817726, “Chemically Diverse Group I p21-Activated Kinase (PAK) Inhibitors Impart Acute Cardiovascular Toxicity with a Narrow Therapeutic Window” (J Med Chem, 2016).

Tests used:
[1] = biological target: Serine/threonine-protein kinase PAK 1/PAK 2 (Homo sapiens, UniProt Q13177+Q13153); experiment: Inhibition of PAK1/2 in human EBC1 cells assessed as phosphorylation of MEK1 at serine 298 after 2 hrs by HTRF assay; type: cell-based
[2] = Cmax associated with acute adverse effect in mouse at 100 to 200 mg/kg, ip; type: ADME, organism-based; details: in vivo
How it was run: (§1)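 Mouse tolerability studies tested multiple doses, given orally or intraperitoneally. Plasma drug concentrations were measured, including at a 15 min time point. The minimum concentration associated with adverse clinical signs or death was taken as the adverse Cmax and was converted to an unbound value.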

[3] = biological target: Serine/threonine-protein kinase PAK 1 (Homo sapiens, UniProt Q13153); experiment: Inhibition of human recombinant N-terminal 6-His-tagged PAK1 kinase domain (249 to 545 residues) expressed in Escherichia coli BL21(DE3) assessed as phosphorylation of coumarin labeled FRET peptide substrate at Ser/Thr19 preincubated for 10 mins followed by ATP addition measured after 60 mins by Z'-LYTE assay
Serine/threonine-protein kinase PAK 1, sequence (Q13153 whole entry, the tested form may be a part): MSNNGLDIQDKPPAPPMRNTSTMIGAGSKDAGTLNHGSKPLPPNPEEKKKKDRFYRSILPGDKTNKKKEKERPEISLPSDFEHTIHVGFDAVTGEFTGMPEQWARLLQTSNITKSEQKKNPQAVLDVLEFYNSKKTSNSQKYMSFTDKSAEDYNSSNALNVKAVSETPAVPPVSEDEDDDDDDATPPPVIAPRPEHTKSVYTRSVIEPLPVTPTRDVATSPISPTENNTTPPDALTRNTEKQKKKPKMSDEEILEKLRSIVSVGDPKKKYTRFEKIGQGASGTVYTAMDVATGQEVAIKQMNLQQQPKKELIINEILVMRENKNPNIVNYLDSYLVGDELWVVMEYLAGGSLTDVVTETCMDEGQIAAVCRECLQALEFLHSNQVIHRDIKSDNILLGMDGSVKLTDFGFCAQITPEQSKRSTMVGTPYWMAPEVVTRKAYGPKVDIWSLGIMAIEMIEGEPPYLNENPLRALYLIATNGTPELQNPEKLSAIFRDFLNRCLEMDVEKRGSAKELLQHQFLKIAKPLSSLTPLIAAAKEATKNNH

[4] = Ratio of fCmax associated with acute adverse effect in mouse at 100 to 200 mg/kg, ip to IC50 for PAK1/2-mediated phosphorylation of MEK1 at serine 298 in human EBC1 cells
Mus musculus [5] = experiment: fCmax associated with acute adverse effect in mouse at 100 to 200 mg/kg, ip; type: ADME, organism-based; details: in vivo
How it was run: (§2)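 Mouse tolerability studies at multiple doses, oral or intraperitoneal. Minimum unbound plasma concentration associated with adverse effects (total Cmax converted to unbound) compared with IC50 for inhibition of MEK1 S298 phosphorylation in cells.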

[6] = Fraction unbound in mouse plasma at 100 to 200 mg/kg, ip; type: ADME, organism-based
[7] = biological target: Serine/threonine-protein kinase PAK 2 (Homo sapiens, UniProt Q13177); experiment: Inhibition of human recombinant PAK2 assessed as phosphorylation of coumarin labeled FRET peptide substrate at Ser/Thr19 preincubated for 10 mins followed by ATP addition measured after 60 mins by Z'-LYTE assay
Serine/threonine-protein kinase PAK 2, sequence (Q13177 whole entry): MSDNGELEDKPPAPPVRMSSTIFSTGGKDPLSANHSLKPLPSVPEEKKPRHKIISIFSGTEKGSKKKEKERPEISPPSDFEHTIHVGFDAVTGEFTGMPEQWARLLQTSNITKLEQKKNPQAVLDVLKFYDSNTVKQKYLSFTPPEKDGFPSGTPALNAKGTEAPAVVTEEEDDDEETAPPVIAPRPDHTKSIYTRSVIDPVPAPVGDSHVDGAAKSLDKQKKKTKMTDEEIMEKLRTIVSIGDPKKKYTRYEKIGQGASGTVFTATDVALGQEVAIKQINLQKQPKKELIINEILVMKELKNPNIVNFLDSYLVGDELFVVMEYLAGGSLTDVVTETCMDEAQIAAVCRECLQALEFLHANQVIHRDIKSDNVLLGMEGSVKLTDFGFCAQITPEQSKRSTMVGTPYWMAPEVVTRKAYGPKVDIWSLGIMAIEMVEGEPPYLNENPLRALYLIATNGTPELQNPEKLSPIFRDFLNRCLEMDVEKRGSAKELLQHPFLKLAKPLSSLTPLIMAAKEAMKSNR

Mus musculus [8] = experiment: fCmax in mouse at 100 mg/kg, ip; type: ADME, organism-based; details: in vivo; how it was run: as §2
[9] = Fraction unbound in mouse plasma at 100 mg/kg, ip; type: ADME, organism-based
[10] = Cmax in mouse at 100 mg/kg, ip; type: ADME, organism-based; parameters: dose 100 mg/kg, route intraperitoneal; details: in vivo
[11] = Fraction unbound in mouse plasma at 150 to 300 mg/kg, ip; type: ADME, organism-based
Mus musculus [12] = experiment: fCmax associated with acute adverse effect in mouse at 150 to 300 mg/kg, ip; type: ADME, organism-based; details: in vivo; how it was run: as §2
[13] = Cmax associated with acute adverse effect in mouse at 150 to 300 mg/kg, ip; type: ADME, organism-based; details: in vivo; how it was run: as §1
[14] = Ratio of fCmax associated with acute adverse effect in mouse at 150 to 300 mg/kg, ip to IC50 for PAK1/2-mediated phosphorylation of MEK1 at serine 298 in human EBC1 cells
How it was run: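 Mice were dosed at multiple levels, orally or intraperitoneally, and monitored for acute adverse signs. The minimum unbound plasma Cmax associated with adverse effects was converted from total drug concentration and compared with the cellular IC50 for phospho-MEK1 S298 inhibition.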

[15] = Cmax associated with acute adverse effect in mouse at 50 mg/kg, ip; type: ADME, organism-based; parameters: dose 50 mg/kg, route intraperitoneal; details: in vivo; how it was run: as §1
[16] = Fraction unbound in mouse plasma at 25 mg/kg, ip; type: ADME, organism-based
[17] = Ratio of fCmax associated with acute adverse effect in mouse at 25 mg/kg, ip to IC50 for PAK1/2-mediated phosphorylation of MEK1 at serine 298 in human EBC1 cells
Mus musculus [18] = experiment: fCmax associated with acute adverse effect in mouse at 25 mg/kg, ip; type: ADME, organism-based; details: in vivo; how it was run: as §2
[19] = Ratio of fCmax associated with acute adverse effect in mouse at 25 to 50 mg/kg, po to IC50 for PAK1/2-mediated phosphorylation of MEK1 at serine 298 in human EBC1 cells
How it was run: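 Mouse tolerability studies at multiple doses, given p.o. or i.p. Total plasma concentrations were converted to unbound levels. The minimum unbound Cmax linked to adverse effects was set against the cellular IC50 for inhibition of MEK1 S298 phosphorylation.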

[20] = Cmax associated with acute adverse effect in mouse at 25 to 50 mg/kg, po; type: ADME, organism-based; details: in vivo; how it was run: as §1
[21] = Fraction unbound in mouse plasma at 25 to 50 mg/kg, po; type: ADME, organism-based
Mus musculus [22] = experiment: fCmax associated with acute adverse effect in mouse at 25 to 50 mg/kg, po; type: ADME, organism-based; details: in vivo; how it was run: as §2

Work on `Cc1cncc(-c2ccc(-c3cc4cncnc4n(C[C@H]4CC[C@H](N)CC4)c3=O)c(Cl)c2)n1` yielded an IC50 [1] of 6000 nM, a Cmax [2] of 59 µM and a Ki [3] of 372 nM. It also gave a Ratio [4] of 1, a fCmax (Mus musculus [5]) of 6.1 µM and a fraction unbound [6] of 0.104. The Ki [7] was 940 nM.

With `CNc1ncc2cc(-c3ccc(-n4ccc(C)cc4=O)cc3Cl)c(=O)n(C[C@H]3CNCCO3)c2n1` the fCmax (Mus musculus [8]) was 5.7 µM, the IC50 [1] was greater than 30000 nM and the Ki [3] was 943 nM. The fraction unbound [9] was 0.143, the Cmax [10] was 40 µM and the Ki [7] was 2300 nM.

In the case of `CNc1ncc2cc(-c3ccc(-n4cccc(C)c4=O)cc3C3CC3)c(=O)n(C[C@@H]3CNCCO3)c2n1`, the fraction unbound [11] is reported as 0.025, the IC50 [1] is reported as 15000 nM and the fCmax (Mus musculus [12]) is reported as 1.6 µM. For the same molecule, the Cmax [13] was 63 µM, the Ki [3] was 950 nM and the Ratio [14] was 1. It also gave a Ki [7] of 3670 nM.

In the case of `N[C@H]1CC[C@H](CNc2nccc(Nc3cc(C(F)(F)F)ccn3)n2)CC1`, the Cmax [15] is reported as 26 µM, the fraction unbound [16] is reported as 0.063 and the Ratio [17] is reported as 1. The fCmax (Mus musculus [18]) was 1.6 µM.

With `CNc1ncc2cc(-c3ccc(-n4cncc(C)c4=O)cc3Cl)c(=O)n(CCOC)c2n1` the Ratio [19] was 1, the IC50 [1] was 800 nM and the Cmax [20] was 14 µM. The Ki [3] was 22 nM, the fraction unbound [21] was 0.059 and the fCmax (Mus musculus [22]) was 0.85 µM. The Ki [7] was 39 nM.
